Dynein cargo inh = dynein cargo transport inhibition. 3617.4 mouse cells, GR-EGFP nuclear translocation imaging; test concentration mostly 20 µM; stimulated with dexamethasone, 1 µM; active compounds read low. z-score, hits read low. 220,000 compounds, 0.47% hits. AID 1381;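 active = plate z-score of nuclear minus cytoplasmic receptor signal below a set negative limit, without overly bright fluorescence or cell loss, cut at about -3.5 in these data, passing the limit was not always enough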;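 note: z-score of nuclear minus cytoplasmic ring GR-EGFP intensity difference per well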
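medium = tetracycline-free induction medium containing charcoal-stripped FBS | probe or stimulus = dexamethasone, 1.0 µM final | timing = 48 h induction, then 1 h compound, then 30 min agonist, 37 °C | detection = automated 10x imaging of fixed Hoechst-stained cells | read-out basis = nuclear versus cytoplasmic GR-EGFP signal, averaged per well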
T cruzi repl = blocks replication of Trypanosoma cruzi; T. cruzi beta-gal in NIH3T3, luminescence, 90 h; inhibition, % (no concentration beside the values); 300,000 compounds, 1.4% hits; AID 1885;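 active = mean inhibition across valid replicates above about 55%, limit read from the data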;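 note: signal also drops with host cell toxicity which is not excluded here; 0% = plate median of DMSO wells and 100% = zero luminescence signal; higher percent means less beta-gal luminescence so fewer parasites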
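System – NIH/3T3 host cells with β-galactosidase reporter T. cruzi · Doses – single 50 nL compound addition per well in DMSO · Reagent – 5000 T. cruzi trypomastigotes/well · Medium – Low-serum DMEM with 2% FBS · Timing – ≥90 h infection period, 3 h prior cell attachment · Evaluation – parasite load inhibition, % · Technique – GalScreen luminescence, 60 min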
UPR XBP1 act = adaptive UPR (XBP1) activation; CHO-XBP1 luciferase reporter, IRE1-XBP1 UPR activation, luminescence; percent of tunicamycin response, DMSO as zero; activation, % at 20 µM; 330,000 compounds, 0.33% hits; AID 463104;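 active = versus positive control, 20 µM dose yields 30% or more activation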;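 note: 100% = tunicamycin at 10 µg/mL and 0% = DMSO only wells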
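Assay system: IRE1-XBP1 luciferase reporter CHO line. Input: 1000 cells/well. Buffer or medium: F12 with 10% serum. Doses: 20 µM, 1% DMSO. Times: overnight seeding at 37 °C, 6 h compound treatment at 37 °C. Technique: Steady-Glo luciferase glow luminescence, 10 min after reagent addition.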
UPR CHOP act = apoptotic UPR (CHOP) activation. CHO-CHOP luciferase reporter, luminescence; percent of tunicamycin response over DMSO baseline. activation, % at 10 µM. 330,000 compounds, 0.34% hits;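 active = at 10 µM dose, activation of 40% or more, normalized to positive control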;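 note: 100% = tunicamycin at 10 µg/mL and 0% = DMSO alone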
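System: CHO CHOP reporter cells. Amount: 500 cells per well. Buffer or medium: F12 medium, 10% FBS. Compound dosing: one dose, 10 µM in 0.5% DMSO. Incubation: 6 h compound exposure at 37 °C after overnight seeding. Technique: Steady-Glo luciferase luminescence. Benchmarks: tunicamycin and DMSO controls.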
CHOP inh = blocks CHOP induction under ER stress; CHO-K1 CHOP-promoter luciferase, tunicamycin-induced, 15-18 h; inhibition, % at 10 µM; 220,000 compounds, 3.8% hits; AID 2732;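 active = compounds that reduced the stress-induced luciferase reporter signal by more than about 70% of percent inhibition, limit read from the data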;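 note: 0% = tunicamycin plus vehicle and 100% = wells without tunicamycin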
L major viab = inhibitors of Leishmania major promastigote growth; Leishmania major promastigotes, resazurin fluorescence viability; inhibition, % at 10 µM; 200,000 compounds, 9% hits; in the data active = inhibition above about 50%;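 note: promastigotes grown with compound for 44 hours at 28 °C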
Starred values were filed as active, the others as inactive; x = not tested or not shown. The sample as a whole holds a higher share of hits than the screen did.

SMILES | Dynein cargo inh | T cruzi repl | UPR XBP1 act | UPR CHOP act | CHOP inh | L major viab
CCOC(=O)/C=C/C(=O)Nc1ccccc1C(=O)NC1CCCCC1 | 0.14 | 6 | -1 | 0 | -39 | 28
Nc1c(-c2ccccc2)c(CSc2nc3ccccc3[nH]2)nn1-c1cccc(Cl)c1 | 1.2 | 66* | 10 | 18 | 55 | 98*
O=C(c1cc([N+](=O)[O-])cc([N+](=O)[O-])c1)N1CCCc2ccccc21 | 1.1 | 73* | -5 | 1 | -7 | 79*
CC(C)(C)CC(=O)NC(=S)NCCc1ccccc1 | -0.6 | 31 | 3 | 3 | 70* | 90*
CCOC(=O)C1(CCCc2ccccc2)CCN(C(=O)c2cc(C)nn2CC)CC1 | x | 5 | -3 | 0 | x | x
COc1ccc(-c2ccc3c(c2)S(=O)(=O)c2cccc(C(=O)N4CCN(c5c(Cl)cncc5Cl)CC4)c2C3=O)cc1OC | x | x | -1 | 3 | x | x
CN(CCc1ccccn1)Cc1ccc(Cl)cc1 | 0.025 | 56* | -2 | -1 | -12 | 10
CCN1/C(=C/C=C/C=C/C=C/c2sc3ccccc3[n+]2CC)Sc2ccccc21 | x | 52 | 0 | 21 | x | x
O=c1nc(N2CCCC2)nc(N2CCCC2)[nH]1 | x | -3 | -4 | 1 | x | x
Cc1sc2nc(-c3ccccn3)[nH]c(=O)c2c1-c1ccccc1 | 1.2 | x | 26 | 20 | -11 | 99*
C=CCn1c(=O)c2c(nc3n2CCCN3CCc2ccc(OC)c(OC)c2)n(C)c1=O | x | 2 | 0 | -1 | x | x
CCC(C)(C)NC(=O)C(c1ccccc1F)N(Cc1ccco1)C(=O)c1csnn1 (stereo unspecified) | -0.44 | 9 | -1 | 1 | 12 | 57*
CC(=O)NNC(=S)NC(=O)c1ccccc1 | 2.3 | 3 | 1 | -1 | 11 | -3
Cc1nn(-c2cccc(Cl)c2)c(Cl)c1/C=N/NC(=O)c1cccnc1 | -0.65 | -1 | 9 | 4 | -24 | 71*
Cc1cccc(/N=C/c2sc3ccccc3c2O)n1 | -0.53 | 8 | 2 | 1 | 14 | x
Fc1cccc(NC(=S)N2CCCC2)c1 | -1 | -9 | -1 | 2 | 1 | 63*
CC(C)Oc1ccccc1/C=N/Nc1ccccc1[N+](=O)[O-] | -0.7 | 30 | -2 | 1 | 76* | 7
CC1=C(CC(=O)c2ccc(Cl)cc2)C(=O)c2ccccc2C1=O | -0.11 | -13 | 2 | 3 | 72* | 2
CN(C)CCCNc1c2c(nc3cc(-c4cccc(F)c4)nn13)CCC2 | -0.29 | 68* | 1 | 2 | -9 | 8
Cc1ccc(-c2cn(-c3ccc(SC(F)F)cc3)c3[n+]2CCC3)cc1 | -0.41 | 29 | -2 | 4 | -9 | 99*
CC1CCC2(CC1)NC(=O)N(Cc1cccc(C(F)(F)F)c1)C2=O (stereo unspecified) | -1.2 | 7 | -1 | -2 | 27 | 100*
CN(CC(=O)NCC(=O)Nc1ccc(F)cc1)C1CCS(=O)(=O)C1 (stereo unspecified) | x | x | -4 | 1 | x | x
CC(=O)Nc1ccc(N/C=C/C(=O)c2ccccc2)cc1 | x | -16 | -6 | 4 | x | x
CCOC(=O)c1ccc(N2C(=O)CC(N3CCC(Nc4ccc(F)cc4)CC3)C2=O)cc1 (stereo unspecified) | -0.65 | -13 | -1 | 0 | 84* | 4
COC(=O)c1ccc(COC(=O)c2ccc(C)c(S(=O)(=O)N3CCCCC3)c2)cc1 | x | x | -2 | 0 | x | x
SMILES | Dynein cargo inh | T cruzi repl | UPR XBP1 act | UPR CHOP act | CHOP inh | L major viab
CC(=O)c1c(OC(=O)c2ccccc2)c2ccccc2n1C | 0.27 | -16 | 5 | 0 | 70* | -12
CC(=O)c1ccc2c(c1)N(CCCN1CCC(CCO)CC1)c1ccccc1S2 | x | x | -3 | -1 | x | x
COc1ccc(NC(=O)c2cccc(-n3c(C)ccc3C)c2)c(OC)c1 | 0.95 | -2 | -1 | 1 | 26 | 63*
CCc1ccc(OCC(=O)NC(C)(C)C)cc1 | 0.14 | -4 | -1 | 4 | -5 | 63*
CC(C)CCN(C(=O)Nc1ccccc1)C(C)c1cccs1 (stereo unspecified) | 0.32 | -9 | -3 | 0 | 4 | 83*
CCCS(=O)(=O)c1nc(S(=O)(=O)c2ccc(C)cc2)c(NCCN2CCOCC2)s1 | -0.46 | 29 | 1 | -1 | 26 | -5
COc1ccc(C[C@H]2CN3C(=NC[C@@H]3Cc3ccccc3)N2C[C@H](C)NC(=O)CCC2CCCCC2)cc1 | 0.8 | 21 | 4 | 4 | 5 | x
COc1ccc(C(=O)C2CCCN(Cc3ccc4nonc4c3)C2)c(OC)c1 (stereo unspecified) | -0.54 | 70* | -2 | -1 | 13 | 88*
O=C(CSc1nnnn1-c1ccc(F)cc1)Nc1nc2ccccc2s1 | 1.4 | 4 | 2 | 0 | 70* | -3
COc1cc(C(=O)NNC(=O)c2cccn2C)cc(OC)c1OC | x | -9 | -1 | 1 | x | x
Cc1ccc(Nc2nnc(SCC(=O)NCC3CCCO3)s2)cc1C (stereo unspecified) | x | x | 0 | 2 | x | x
C/C(CC(=O)NCc1ccccc1)=N\NC(N)=S | -0.36 | -20 | -2 | 0 | -6 | -5
C[C@@H](NC(=O)c1[nH]cnc1C(=O)Nc1nccs1)c1ccccc1 | x | x | 2 | 1 | x | x
CC(=O)c1c(C)[nH]c(C(=O)OCC(=O)N(CC(C)C)C2CCS(=O)(=O)C2)c1C (stereo unspecified) | x | x | -1 | 1 | x | x
COc1ccc(C)cc1NC(=O)NC1CCN(Cc2ccccc2)CC1 | 0.53 | 8 | -1 | 0 | 16 | 65*
Cc1ccc(OCC(=O)N/N=C/c2cc([N+](=O)[O-])ccc2N2CCCCC2)cc1 | 0.23 | 2 | -2 | 0 | 29 | 96*
CCN(CC(=O)Nc1c(F)cccc1F)C(=O)COc1ccc2c(c1)CCC2 | x | -1 | -1 | 0 | x | x

Source: PubChem BioAssay
